High-throughput results: PubChem, several laboratories
Only some compounds are listed: those with a hit (about 1.9% of all), similar ones and a draw of the others.
VIM-2 inhibitor: blocks Pseudomonas aeruginosa VIM-2 metallo-beta-lactamase. inhibition, % at 5.6 µM. purified VIM-2, nitrocefin hydrolysis, epi-absorbance fluorescence. actives 0.89% (n = 290,000). AID 1527;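 active means inhibition above the mean of all tested compounds plus 3 SD, cutoff set per screening run, cut at about 7.5% in these data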;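 further: red hydrolysis product quenches plate fluorescence so inhibitors raise well fluorescence; 0% = enzyme with DMSO and 100% = DMSO without enzyme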
IMP-1 inh: blocks Pseudomonas aeruginosa IMP-1 metallo-beta-lactamase. actives 0.45% (n = 290,000). inhibition, % at 5.6 µM. purified IMP-1, nitrocefin hydrolysis, epi-absorbance fluorescence;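 active means inhibition above the mean plus 3 SD of all compounds in the same screening run, cut at about 4.5% in these data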;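 further: 0% = IMP-1 with DMSO and 100% = DMSO wells lacking enzyme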
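Assay system: purified recombinant IMP-1 beta-lactamase. Input: IMP-1 0.2 nM before substrate addition. Buffer or medium: Zinc- and detergent-supplemented HEPES buffer, pH 7.1. Schedule: 25 °C, 15 min preincubation, 25 min reaction. Signal: Epi-absorbance fluorescence, 480 nm excitation, 530 nm emission. Evaluation: percent inhibition from optical density relative to buffer-blank wells.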
NadD inh: NadD (S. aureus) enzyme inhibition; inhibition, % at 20 µM; actives 0.78% (n = 360,000); purified NadD enzyme, colorimetric absorbance read-out; AID 602399; in the data active means inhibition above about 26%
HCV core dimer: blocks dimerization of HCV core protein; TR-FRET GST/Flag-core106 dimerization, 1536-well; inhibition, % at 5 µM; actives 0.33% (n = 300,000);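 active means inhibition above the mean of all tested compounds plus 3 SD, set per screening campaign, cut at about 45% in these data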
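Material: Tagged HCV core106 pair (GST and Flag) | Amount: GST-core106 13.5 nM, Flag-core106 17 nM | Medium: KF-containing HEPES buffer, pH 7.45, DTT, CHAPS, BSA | Reagent: Eu donor and XL665 acceptor anti-tag antibodies | Schedule: 4 h at 22.5 °C | Technique: Time-resolved FRET, ex 340 nm, em 617 and 671 nm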
The depositor's hits bear a star; . = not tested or not shown.

SMILES | VIM-2 inhibitor | IMP-1 inh | NadD inh | HCV core dimer
c1coc(CN(Cc2ccco2)c2ncnc3c2oc2ccccc23)c1 | 0 | 4.7* | 6 | 3
Cc1cc(C)c2nc(-c3ccccn3)cc(C(=O)Nc3ccc(S(=O)(=O)Nc4cc(C)on4)cc3)c2c1 | -2 | 0 | 61* | 37
CC(C)CN1CC(Br)C(=O)NC1=O (stereo not drawn) | . | . | 1 | .
COc1ccc(N=Cc2sc(O)c3ccccc23)cc1 | 2 | 8.3* | -3 | -39
CN(c1ccc(Cl)cc1)c1cc(=O)n(C)c2ccccc12 | -1 | -2 | 6 | 67*
CN(C)c1ccc(C=c2c3ccccc3n3c2cc(-c2ccc(Cl)cc2)[n+]3C)cc1 | . | . | 39* | .
COc1ccc([C@H]2C[C@@H](n3cc(-c4ccc(F)cc4)nn3)[C@H](O)CN2CC2CCCCC2)cc1 | . | . | 10 | .
CCN(CC)Cc1c(O)ccc2c1O/C(=C\C=C\c1ccccc1)C2=O | 0 | 1 | -4 | 4
Cc1ccc(S(=O)(=O)/N=C2/C=C(Sc3ncn[nH]3)C(=O)c3ccccc32)c(C)c1 | -1 | -3 | . | -5
C#CCOCCOCCOCCNc1nc(N2CCN(C(=O)[C@H](CCCCN)n3cc([C@@H](N)C(C)CC)nn3)CC2)nc(N2CCN(C(=O)[C@H](CCCCN)n3cc([C@@H](N)CO)nn3)CC2)n1 (stereo partly drawn) | 1 | -1 | . | 8
Cc1cc(C)c2nc(-c3ccccn3)cc(C(=O)Nc3ccc(S(=O)(=O)Nc4onc(C)c4C)cc3)c2c1 | 0 | 0 | 41* | 60*
Clc1ncnc2c1oc1ccccc12 | 1 | -1 | -2 | 3
Cc1ccccc1-n1c(SCC(=O)N2CCOCC2)nc(O)c(Cc2ccccc2)c1=O | -1 | 5.2* | 0 | -6
CCn1c(C)cc(/C=C2/NC(=O)N(CC(=O)Nc3cccc(C)c3)C2=O)c1C | -3 | -2 | 33* | 18
CN(C(=O)COc1cc(=O)n(C)c2ccccc12)c1ccc(Cl)cc1 | 0 | -1 | 4 | -3
C=CCNC(=S)N1CCN(Cc2ccccc2)CC1 | 0 | -3 | -7 | 0
CCn1c(=O)c(C(=O)CN2CCc3ccccc32)c(N)n(Cc2ccccc2)c1=O | -1 | 3 | 28 | 51*
CCN(CC)CCCNC(=S)N1CCN(c2nc3ccccc3n2CC)CC1 | -2 | -2 | -7 | .
O=C(c1ccco1)N1CCN(c2ncnc3c2oc2ccccc23)CC1 | 10.0* | -3 | -3 | 8
CCCCNC(=O)CSc1cc(=O)n(C)c2ccccc12 | 0 | 6.1* | -5 | 4
CCCCN(C(=O)c1ccc(-c2ccc([N+](=O)[O-])cc2)o1)c1c(N)n(CC(C)C)c(=O)[nH]c1=O | . | . | 7 | .
CC(C)n1c(SCC(=O)Nc2ccc(N3CCOCC3)cc2)nnc1-c1ccco1 | -3 | -1 | 1 | -14
Cc1ccc(N2CCCn3c2cc(C)c(C#N)c3=O)cc1C | 7 | 1 | 10 | 2
CC1C=CCC2C(=O)N(c3cccc(C(=O)NCc4ccccc4)c3)C(=O)C12 (stereo not drawn) | -2 | -3 | 2 | 0
Nc1ccc2nc(-c3cccc(-c4nc5ccc(N)cc5[nH]4)n3)[nH]c2c1 | 10.0* | -5 | 13 | -26
SMILES | VIM-2 inhibitor | IMP-1 inh | NadD inh | HCV core dimer
Cc1cnc(NC(=O)Cc2ccc(C)c(C)c2)s1 | -4 | 8.7* | 3 | 8
N#Cc1c(NC(=O)c2ccccc2Cl)n(Cc2ccccc2)c2nc3ccccc3nc12 | 0 | -2 | 32* | 20
N#Cc1ccccc1NC(=O)COC(=O)c1ccc2c(c1)OCO2 | . | . | 1 | .
CCOC(=O)N1CCN(c2c(-c3ccc(C(C)C)cc3)c(=O)c2=O)CC1 | 1 | 5.3* | 1 | 4
O=C(CC(CC(=O)c1ccccc1)c1ccccc1)c1ccccc1 | -3 | -2 | -13 | -8
COc1cc(NS(=O)(=O)c2ccc(NC(=O)/C(=C\c3ccccc3OC)NC(=O)c3ccccc3)cc2)nc(OC)n1 | -1 | -2 | 31* | 23
O=c1[nH]nc(Sc2ncnc3sccc23)n1CCc1ccccc1 | 9.7* | -4 | 3 | 5
CCCCn1c(NC(=O)c2ccccc2Cl)c(C#N)c2nc3ccccc3nc21 | -2 | 0 | 19 | 22
Cc1cccc(CN2CCC(n3nccc3NC(=O)CCCc3ccccc3)CC2)n1 | -7 | -4 | 0 | -5
COc1ccc(C2Nc3ccccc3C(=O)N2Cc2ccco2)cc1COc1ccc([N+](=O)[O-])cc1 (stereo not drawn) | -2 | -2 | 9 | 28
CC(CCC(C)C(C)(C)C)[C@@H]1CC[C@H]2C3C[C@H](OS(O)(=S)=S)[C@H]4C[C@H](OS(O)(=S)=S)[C@@H](OS(O)(=S)=S)C[C@]4(C)[C@H]3CC[C@]12C (stereo partly drawn) (tested in a mixture with another compound) | . | . | 53.0* | .
O=C(N/N=C/c1cc([N+](=O)[O-])ccc1O)c1ccc(COc2ccc3c(c2)CCC3)o1 | -5 | -2 | 52* | .
O=C(O)C1=CC(=C(c2ccc(O)c(C(=O)O)c2)c2ccc(O)c(C(=O)O)c2)C=CC1=O | . | . | . | 77*
CCOC(=O)CC(=O)CSc1nc(-c2cccnc2)ccc1C#N | 0 | 5.3* | -2 | 5
O=C1c2ccccc2C(=O)N1Nc1ccc([N+](=O)[O-])cc1[N+](=O)[O-] | -1 | 4.5* | 5 | -13
Cc1c(NC(=O)c2ccc(S(=O)(=O)N3CCOCC3)cc2)c(=O)n(-c2ccccc2)n1C | -3 | -2 | 1 | 1
CCOC(=O)C1=CCN(S(=O)(=O)c2ccccc2C)C1c1ccc(F)cc1 (stereo not drawn) | . | . | -11 | .
Cc1ccc(CSc2cc(C)[nH]c(=O)n2)cc1 | -1 | -4 | 25 | 53*
COc1ccc(-c2nc(CSCC(=O)NC3CCN(Cc4ccccc4)CC3)c(C)o2)cc1OC | -2 | -2 | -10 | 6
Cc1ccc(S(=O)(=O)/N=C2/C=C(Sc3ncn[nH]3)C(=O)c3ccccc32)cc1 | 3 | -3 | 50* | -11
N/N=C/C(=N\Nc1ccc(Cl)cc1)C(=O)c1ccncc1 | 8.8* | -3 | 2 | 3
COc1ccc(Cl)cc1C(=O)NNC(=O)CSc1nncn1C | . | . | -1 | .
COc1ccc(/C=C2/NC(=O)N(CC(=O)Nc3cccc(C)c3)C2=O)cc1O | -2 | -3 | -4 | -13
COc1ccc(C(=O)CSc2ccc(-c3ccco3)nn2)cc1 | 1 | 0 | 4 | 19
COc1ccc(O)c(/C=N/NC(=O)c2ccc(CSc3nc(C)cc(C)n3)cc2)c1 | -1 | -2 | 34* | 15
SMILES | VIM-2 inhibitor | IMP-1 inh | NadD inh | HCV core dimer
Cc1cc(C)n2c(=O)c3ccc(Cl)cc3nc2c1C#N | 4 | -1 | -2 | 52*
CCNC(=O)COC(=O)c1cccc(Br)c1 | 0 | 2 | -2 | -1
CCOC(=O)N1CCN(c2c(-c3ccc(C)cc3)c(=O)c2=O)CC1 | -1 | -1 | -5 | -2
CCN(CC)C(=O)CSc1n[nH]c(=O)n1CCc1ccccc1 | 0 | -2 | -13 | 13
CC(C)c1cc(C(=O)OCC(=O)NC2CCS(=O)(=O)C2)c(O)c(C(C)C)c1 (stereo not drawn) | . | . | 1 | .
CCc1ccc(NC(=O)CN(CC(=O)Nc2ccc(CC)cc2)CC(C)O)cc1 (stereo not drawn) | 2 | 18* | -1 | -18
